Measured values from PMC5615155 (Toxicology Reports, 2017).
Entries after “also recorded” stand apart in the source; their conditions may differ.

Tests used:
[1] = 13-week dietary toxicity study; type: in vivo, CD [Crl:CD(SD)] rats
[2] = definitive developmental toxicity study; type: in vivo, Crl:CD(SD) rats
Method in brief: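 For the definitive developmental toxicity study, bred female Sprague-Dawley rats, 25/group, were given the sulfate salt of the test compound by oral gavage at 250, 500 or 1000 mg/kg bw/day, with a control group. Per litter, corpora lutea, implantation sites, pre- and post-implantation loss, live and dead fetuses, resorptions (early/late), fetal sex and fetal body weight were recorded.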

[3] = test system: 68 receptor binding assays for GPCRs, ion channels, nuclear receptors, transporters; assay: receptor lead profiling panel; conditions: 10 μM
[4] = cited from earlier work
[5] = cited from earlier work; remark: listed apart in the source
[6] = test system: human peripheral blood lymphocytes (HPBL); assay: in vitro micronucleus test; type: cell-based
Method in brief: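 HPBL micronucleus test per OECD 487, GLP. Exposures: 4 h −S9, 4 h +S9 (Aroclor 1254-induced male rat liver), 24 h −S9. DMSO solvent; positive controls vinblastine (−S9) and cyclophosphamide (+S9). 4 h cultures were washed, then 20 h in cytochalasin B 6.0 μg/mL. Dose range from preliminary toxicity test (0.2–2000 μg/mL). Duplicate cultures: CBPI from ≥1000 cells; ≥2000 binucleated cells scored.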

CYP2C9 = CYP2C9 (Homo sapiens, UniProt P11712); assay: CYP inhibition, spectrofluorimetric; type: biochemical; conditions: recombinant human CYP2C9 expressed in insect Sf9 cells
Chain of CYP2C9 (P11712 whole entry, canonical isoform): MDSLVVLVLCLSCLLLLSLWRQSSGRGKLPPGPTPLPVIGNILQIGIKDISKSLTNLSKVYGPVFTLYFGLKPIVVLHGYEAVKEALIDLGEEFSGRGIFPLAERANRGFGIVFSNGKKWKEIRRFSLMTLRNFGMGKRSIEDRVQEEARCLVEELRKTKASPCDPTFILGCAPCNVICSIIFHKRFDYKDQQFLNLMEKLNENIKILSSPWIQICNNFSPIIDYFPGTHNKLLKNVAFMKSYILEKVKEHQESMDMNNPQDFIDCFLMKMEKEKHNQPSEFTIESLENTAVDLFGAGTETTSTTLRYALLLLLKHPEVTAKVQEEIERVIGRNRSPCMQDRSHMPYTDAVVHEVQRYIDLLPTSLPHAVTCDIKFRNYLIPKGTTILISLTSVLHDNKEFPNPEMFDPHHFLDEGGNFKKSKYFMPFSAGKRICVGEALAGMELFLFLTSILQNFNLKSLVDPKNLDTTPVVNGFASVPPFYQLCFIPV
Method in brief: (§1)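 Inhibition was assayed with recombinant human CYP isoforms expressed in insect Sf9 cells. Turnover of spectrofluorimetric substrates was read by fluorescence. Test compound was tested at a single concentration of 10 μM.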

[7] = in vitro microsomal metabolism; type: in vitro ADME, Sprague-Dawley rat; conditions: 10 μM, 0.5 mg/mL, +NADPH, 120 min
[8] = 28-day dose-range finding dietary toxicity study; type: in vivo, CD [Crl:CD(SD)] rats
Method in brief: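 This 28-day dose-range-finding study used CD [Crl:CD(SD)] rats, 8/sex/group. Rats received test compound continuously in the diet at nominal 10, 30 or 100 mg/kg bw/day; controls got untreated diet. Dietary concentration (ppm) was adjusted weekly from body weight and food consumption to keep mg/kg bw/day doses constant. NOAEL was set from the 28-day findings.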

[9] = test system: S. typhimurium strains TA98, TA100, TA1535, TA1537; assay: bacterial reverse mutation test; type: cell-based
Method in brief: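 GLP plate-incorporation Ames test per OECD 471 with S. typhimurium TA98, TA100, TA1535, TA1537 and E. coli WP2 uvrA, ± Aroclor 1254-induced male rat liver S9. An initial toxicity-mutation phase (1.5–5000 μg/plate) set the range for the confirmatory assay at 100, 333, 1000, 3333 and 5000 μg/plate. Negative and positive controls were included. Toxicity and precipitate were noted.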

CYP2C19 = CYP2C19 (Homo sapiens, UniProt P33261); assay: CYP inhibition, spectrofluorimetric; type: biochemical; conditions: recombinant human CYP2C19 expressed in insect Sf9 cells
Chain of CYP2C19 (P33261 whole entry): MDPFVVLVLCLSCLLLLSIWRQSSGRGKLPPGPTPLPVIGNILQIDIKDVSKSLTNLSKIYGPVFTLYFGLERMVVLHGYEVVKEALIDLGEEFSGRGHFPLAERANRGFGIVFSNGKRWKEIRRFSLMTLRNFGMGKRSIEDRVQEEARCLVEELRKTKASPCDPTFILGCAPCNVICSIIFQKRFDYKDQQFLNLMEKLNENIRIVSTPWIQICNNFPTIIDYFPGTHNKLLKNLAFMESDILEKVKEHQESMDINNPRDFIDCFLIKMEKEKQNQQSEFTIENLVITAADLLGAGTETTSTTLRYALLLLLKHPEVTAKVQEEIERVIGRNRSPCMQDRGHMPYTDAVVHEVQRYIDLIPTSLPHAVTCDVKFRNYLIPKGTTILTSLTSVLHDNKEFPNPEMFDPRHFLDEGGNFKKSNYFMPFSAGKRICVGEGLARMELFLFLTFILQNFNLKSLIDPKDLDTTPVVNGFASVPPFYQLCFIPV
Method in brief: as §1

hERG = hERG (Homo sapiens, UniProt Q12809); assay: hERG electrophysiology; type: cell-based
Chain of hERG (Q12809 whole entry): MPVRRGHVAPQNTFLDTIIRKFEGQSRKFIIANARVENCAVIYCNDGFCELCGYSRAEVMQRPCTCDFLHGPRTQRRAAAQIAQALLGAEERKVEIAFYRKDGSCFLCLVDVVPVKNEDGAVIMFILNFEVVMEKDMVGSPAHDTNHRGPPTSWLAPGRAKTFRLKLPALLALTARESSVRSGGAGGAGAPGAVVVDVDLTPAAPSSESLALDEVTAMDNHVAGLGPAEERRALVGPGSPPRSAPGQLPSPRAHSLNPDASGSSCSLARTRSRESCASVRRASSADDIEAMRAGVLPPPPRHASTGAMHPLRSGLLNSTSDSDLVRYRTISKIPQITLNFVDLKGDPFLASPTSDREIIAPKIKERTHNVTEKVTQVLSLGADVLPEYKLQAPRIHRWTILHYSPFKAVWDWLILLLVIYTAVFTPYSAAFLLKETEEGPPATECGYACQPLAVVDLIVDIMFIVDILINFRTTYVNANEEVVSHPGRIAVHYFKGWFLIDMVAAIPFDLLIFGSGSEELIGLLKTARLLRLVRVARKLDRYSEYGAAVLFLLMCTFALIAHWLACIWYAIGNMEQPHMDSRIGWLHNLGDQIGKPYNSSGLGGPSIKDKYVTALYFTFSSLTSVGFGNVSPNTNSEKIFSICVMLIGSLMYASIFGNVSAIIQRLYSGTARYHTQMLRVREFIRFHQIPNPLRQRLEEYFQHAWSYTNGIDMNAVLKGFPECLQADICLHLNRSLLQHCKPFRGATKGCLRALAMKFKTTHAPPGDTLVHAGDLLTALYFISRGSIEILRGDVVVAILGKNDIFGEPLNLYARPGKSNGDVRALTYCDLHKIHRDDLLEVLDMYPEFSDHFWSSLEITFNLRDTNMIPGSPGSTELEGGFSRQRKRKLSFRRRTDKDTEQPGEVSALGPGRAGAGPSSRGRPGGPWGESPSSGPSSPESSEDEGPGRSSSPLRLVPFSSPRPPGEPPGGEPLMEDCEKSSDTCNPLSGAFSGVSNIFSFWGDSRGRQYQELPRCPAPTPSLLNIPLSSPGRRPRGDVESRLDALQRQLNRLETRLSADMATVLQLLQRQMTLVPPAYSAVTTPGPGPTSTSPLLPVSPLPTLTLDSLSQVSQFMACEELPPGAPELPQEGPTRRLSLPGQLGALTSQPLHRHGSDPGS

[10] = 140 mg/kg bw/day females, p < 0.05

Cc1cc(C(=O)NC(C)(C)COc2cccc3c2C(N)=NS(=O)(=O)N3)cc(C)n1.O=S(=O)(O)O [S8069]
pituitary/brain weight decrease vs control ([1]; 140 mg/kg bw/day females, p < 0.01): 17.7%
kidney/brain weight decrease vs control [1, 10]: 8.1%
liver/brain weight decrease vs control [1, 10]: 9.8%
pituitary gland mean absolute weight decrease vs control [1, 10]: 15.1%
pituitary/body weight decrease vs control [1, 10]: 14.6%
brain weight increase relative to control ([1]; 140 mg/kg bw/day females, p > 0.05): 3.4%
Findings ([1]; 30, 70, 140 mg/kg bw/day food ad-mix): No test-article related findings
margin of safety (NOAEL 140 mg/kg bw/day vs PADI 47 μg/kg bw/day) ([1]; rat, in vivo): > 2975 fold
Corpora Lutea ([2]; 250 mg/kg bw/d, Mean): 15.1
Dead Fetuses ([2]; 250 mg/kg bw/d, Mean): 0.0
Fetal Wt. ([2]; 250 mg/kg bw/d, Mean): 5.9 g
Fetuses, Sex F ([2]; 250 mg/kg bw/d, Mean): 7.2
Fetuses, Sex M ([2]; 250 mg/kg bw/d, Mean): 6.6
Implant. Sites ([2]; 250 mg/kg bw/d, Mean): 14.8
Post-Implant. Loss ([2]; 250 mg/kg bw/d, Mean): 1.0
Pre-Implant. Loss ([2]; 250 mg/kg bw/d, Mean): 0.4
Resorptions, Early ([2]; 250 mg/kg bw/d, Mean): 1.0
Resorptions, Late ([2]; 250 mg/kg bw/d, Mean): 0.0
Viable Fetuses ([2]; 250 mg/kg bw/d, Mean): 13.8
Corpora Lutea ([2]; 250 mg/kg bw/d, Total): 363
Dead Fetuses ([2]; 250 mg/kg bw/d, Total): 0
Fetuses, Sex F ([2]; 250 mg/kg bw/d, Total): 173
Fetuses, Sex M ([2]; 250 mg/kg bw/d, Total): 158
Implant. Sites ([2]; 250 mg/kg bw/d, Total): 354
Post-Implant. Loss ([2]; 250 mg/kg bw/d, Total): 23
Pre-Implant. Loss ([2]; 250 mg/kg bw/d, Total): 9
Resorptions, Early ([2]; 250 mg/kg bw/d, Total): 23
Resorptions, Late ([2]; 250 mg/kg bw/d, Total): 0
Viable Fetuses ([2]; 250 mg/kg bw/d, Total): 331
Corpora Lutea ([2]; 500 mg/kg bw/d, Mean): 16.1
Dead Fetuses ([2]; 500 mg/kg bw/d, Mean): 0.0
Fetal Wt. ([2]; 500 mg/kg bw/d, Mean): 5.6 g
Fetuses, Sex F ([2]; 500 mg/kg bw/d, Mean): 8.2
Fetuses, Sex M ([2]; 500 mg/kg bw/d, Mean): 6.6
Implant. Sites ([2]; 500 mg/kg bw/d, Mean): 15.4
Post-Implant. Loss ([2]; 500 mg/kg bw/d, Mean): 0.7
Pre-Implant. Loss ([2]; 500 mg/kg bw/d, Mean): 0.7
Resorptions, Early ([2]; 500 mg/kg bw/d, Mean): 0.7
Resorptions, Late ([2]; 500 mg/kg bw/d, Mean): 0.0
Viable Fetuses ([2]; 500 mg/kg bw/d, Mean): 14.7
Corpora Lutea ([2]; 500 mg/kg bw/d, Total): 370
Dead Fetuses ([2]; 500 mg/kg bw/d, Total): 0
Fetuses, Sex F ([2]; 500 mg/kg bw/d, Total): 188
Fetuses, Sex M ([2]; 500 mg/kg bw/d, Total): 151
Implant. Sites ([2]; 500 mg/kg bw/d, Total): 355
Post-Implant. Loss ([2]; 500 mg/kg bw/d, Total): 16
Pre-Implant. Loss ([2]; 500 mg/kg bw/d, Total): 15
Resorptions, Early ([2]; 500 mg/kg bw/d, Total): 16
Resorptions, Late ([2]; 500 mg/kg bw/d, Total): 0
Viable Fetuses ([2]; 500 mg/kg bw/d, Total): 339
malformations, fetuses (litters) ([2]; 500 mg/kg bw/day): 4(4)
skeletal malformations, fetuses (litters) ([2]; 500 mg/kg bw/day): 3(3)
visceral malformations, fetuses (litters) ([2]; 500 mg/kg bw/day): 3(3)
Corpora Lutea ([2]; 1000 mg/kg bw/d, Mean): 15.1
Dead Fetuses ([2]; 1000 mg/kg bw/d, Mean): 0.0
Fetal Wt. ([2]; 1000 mg/kg bw/d, Mean): 5.6 g
Fetuses, Sex F ([2]; 1000 mg/kg bw/d, Mean): 7.0
Fetuses, Sex M ([2]; 1000 mg/kg bw/d, Mean): 7.3
Implant. Sites ([2]; 1000 mg/kg bw/d, Mean): 14.6
Post-Implant. Loss ([2]; 1000 mg/kg bw/d, Mean): 0.3
Pre-Implant. Loss ([2]; 1000 mg/kg bw/d, Mean): 0.6
Resorptions, Early ([2]; 1000 mg/kg bw/d, Mean): 0.3
Resorptions, Late ([2]; 1000 mg/kg bw/d, Mean): 0.0
Viable Fetuses ([2]; 1000 mg/kg bw/d, Mean): 14.3
Corpora Lutea ([2]; 1000 mg/kg bw/d, Total): 348
Dead Fetuses ([2]; 1000 mg/kg bw/d, Total): 0
Fetuses, Sex F ([2]; 1000 mg/kg bw/d, Total): 160
Fetuses, Sex M ([2]; 1000 mg/kg bw/d, Total): 168
Implant. Sites ([2]; 1000 mg/kg bw/d, Total): 335
Post-Implant. Loss ([2]; 1000 mg/kg bw/d, Total): 7
Pre-Implant. Loss ([2]; 1000 mg/kg bw/d, Total): 13
Resorptions, Early ([2]; 1000 mg/kg bw/d, Total): 7
Resorptions, Late ([2]; 1000 mg/kg bw/d, Total): 0
Viable Fetuses ([2]; 1000 mg/kg bw/d, Total): 328
malformations, fetuses (litters) ([2]; 1000 mg/kg bw/day): 1(1)
visceral malformations, fetuses (litters) ([2]; 1000 mg/kg bw/day): 1(1)
females with rales 1 h following dose ([2]; 1000 mg/kg bw/day, GD 8–17): 6
females with salivation at time of dose ([2]; 1000 mg/kg bw/day, GD 12–16): 4
mean maternal body weight loss ([2]; 1000 mg/kg bw/day, Gestation Day 8–9): 2 g
external malformations ([2]; test article-treated groups): no external malformations observed

Cc1cc(C(=O)NC(C)(C)COc2cccc3c2C(N)=NS(=O)(=O)N3)cc(C)n1 [S2218, N-(1-((4-amino-2,2-dioxido-1H-benzo[c][1,2,6]thiadiazin-5-yl)oxy)-2-methylpropan-2-yl)-2,6-dimethylisonicotinamide]
inhibition or stimulation in lead profiling receptor screen [3]: < 50%
photostability to UV light vs S6973 and S617 [4]: significantly improved photostability
water solubility at low pH vs S6973 and S617 [5]: improved water solubility at low pH
Micronucleus formation (in vitro), result ([6]; 250–1000 μg/mL, 24 h exposure, −S9): negative for the induction of micronuclei
Micronucleus formation (in vitro), result ([6]; 500–2000 μg/mL, 4 h exposure, ±S9): neither clastogenic nor aneugenic; also recorded: negative for the induction of micronuclei
cytotoxicity (55 ± 5% CBPI relative to vehicle control) ([6]; micronucleus assay, any dose, three treatment conditions): not observed
concentration with visible precipitate ([6]; non-activated 24 h exposure): ≥ 1000 µg/mL
concentration with visible precipitate ([6]; non-activated and S9-activated 4 h exposure): 2000 µg/mL
inhibition at 10 μM (CYP2C9): ≤ 7%
% MS (EIC) peak area of parent relative to time 0 [7]: 96.5 ± 0.4%
Findings ([8]; 10, 30, 100 mg/kg bw/day food ad-mix): Slight increase in food consumption and mean body weight in males at 10 and 30 mg/kg bw/day
NOAEL at 28 days ([8]; both, CD [Crl:CD(SD)], rat, in vivo, oral): 100 mg/kg/day
Reverse mutation (in vitro), result ([9]; 100–5000 μg/plate, plate incorporation, ±S9): not found to be mutagenic; also recorded: Negative
cytotoxicity (background lawn / revertant colonies) ([9]; all tester strains, ±S9, up to 5000 μg per plate): No cytotoxicity
concentration at which precipitate was observed ([9]; confirmatory mutagenicity assay): ≥ 3333 μg per plate
concentration at which precipitate was observed ([9]; initial toxicity-mutation assay): 5000 μg per plate
inhibition at 10 μM (CYP2C19): ≤ 7%
inhibition at 10 μM (hERG): < 10%
